This is a sample that favours compounds with a hit; in the whole collection about 0.9% have one here.
DDE Tn7 FP inh: DD(E)-Tn7 binding inhibition, primary FP screen; P02675; FP displacement of FITC-Tn7 peptide from fibrin DD(E); 0% = median of compound wells per plate; inhibition, % at 8.3 µM; actives 0.13% (n = 370,000);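 active = inhibition above the mean of compounds falling within the control limits plus 3 SD of them, cut at about 14% in these data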;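 note: 0% = plate median of compound wells and 100% = 10 µM Aha-Tn7 peptide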
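Test system – human fibrin DD(E) · Times – 10 min preincubation, 3 h with tracer, room temperature · Detection – fluorescence polarization of the labelled Tn7 tracer · Measure – percent inhibition normalized to high-control wells · Benchmarks – high control wells with 10 µM unlabelled Aha-Tn7 peptide (full inhibition) · Repeats – singlicate testing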
MT1-MMP act inh: inhibitors of human MT1-MMP activation; GFP/RFP ratio change, % at 20 µM; actives 0.061% (n = 360,000); HT1080 RFP-PRO-GFP cells, GFP/RFP ratio fluorescence, overnight; percent of plate control window, DMSO zero; AID 651647; P50281;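 active = GFP/RFP ratio change of at least 30% with cell ATP level not reduced by more than half and red fluorescence within 50% of control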
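Assay system: RFP-PRO-GFP reporter HT1080 cells; read-out basis: GFP/RFP fluorescence ratio; benchmarks: DMSO wells and RFP-L50D-GFP cells; doses: 20 µM single dose, 1% DMSO; schedule: overnight cell settling, then overnight compound exposure, 37 °C, 5% CO2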
SKN-1 block: blocks SKN-1 activity in C. elegans; AID 624304; C. elegans VP596 Pgst-4::GFP/RFP ratio, acrylamide-induced, 24 h; actives 0.49% (n = 360,000); inhibition, % at 21.8 µM;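 active = interference check ratio from 0.5 to 1.5 plus GFP to RFP signal ratio inhibition reaching or exceeding a fixed threshold, cut at about 30% in these data, passing the limit was not always enough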
DAGLB inh: diacylglycerol lipase beta (human) inhibition. inhibition, % at 5.17 µM. actives 0.059% (n = 340,000). Q8NCG7. HEK293T DAGLB membrane lysate, EnzChek fluorogenic substrate; in the data active = inhibition above about 34%;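 note: 0% = enzyme with vehicle and 100% = wells lacking enzyme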
Target sequence (Q8NCG7 whole entry, looked up): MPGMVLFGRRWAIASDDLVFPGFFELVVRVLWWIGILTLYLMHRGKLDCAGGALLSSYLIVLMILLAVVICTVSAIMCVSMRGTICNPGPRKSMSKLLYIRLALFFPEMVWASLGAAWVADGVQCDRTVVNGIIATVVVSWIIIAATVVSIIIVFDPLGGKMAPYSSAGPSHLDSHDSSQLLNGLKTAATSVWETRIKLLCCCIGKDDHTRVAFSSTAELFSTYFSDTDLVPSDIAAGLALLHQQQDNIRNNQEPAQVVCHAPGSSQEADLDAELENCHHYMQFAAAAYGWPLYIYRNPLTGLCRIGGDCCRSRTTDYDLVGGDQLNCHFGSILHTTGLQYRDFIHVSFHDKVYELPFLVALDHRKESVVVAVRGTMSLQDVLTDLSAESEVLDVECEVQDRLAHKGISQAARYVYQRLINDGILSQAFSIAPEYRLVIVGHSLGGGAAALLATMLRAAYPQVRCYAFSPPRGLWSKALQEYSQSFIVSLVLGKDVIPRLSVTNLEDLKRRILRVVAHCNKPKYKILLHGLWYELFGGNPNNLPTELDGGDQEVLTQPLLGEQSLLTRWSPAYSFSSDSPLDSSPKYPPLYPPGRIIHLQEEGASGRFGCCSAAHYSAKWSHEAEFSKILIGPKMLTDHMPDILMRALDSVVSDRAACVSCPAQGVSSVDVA
DDE Tn6 FP inh: DD(E)-Tn6 binding inhibition, primary FP screen; actives 0.21% (n = 370,000); P02675; Fibrin DD(E) TRITC-Tn6 fluorescence polarization displacement; inhibition, % at 8.3 µM;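 active = inhibition above a per-campaign cutoff: mean of compounds within control limits plus 3 SD, cut at about 15% in these data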;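 note: 0% = median of all compound wells on the plate and 100% = blocking peptide control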
PolyA inh: blocks polyadenylation in yeast reporter cells. actives 0.02% (n = 300,000). S. cerevisiae SKY197-pL101 polyadenylation reporter, beta-gal luminescence; efflux-impaired pdr1/pdr3 knockout yeast; score 100 = 6 SD above DMSO. activity score, % at 12 µM;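 active = lowest replicate activity score at least 50, where 100 means six control SD above control mean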;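 note: yeast exposed to compound for 9 h at 30 °C; higher score means more reporter readthrough which indicates perturbed polyadenylation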
Starred values were filed as active, the others as inactive; nt = not tested or not shown.

SMILES	DDE Tn7 FP inh	MT1-MMP act inh	SKN-1 block	DAGLB inh	DDE Tn6 FP inh	PolyA inh
O=c1c2ccccc2oc2ccc(-c3ccc4cc[nH]c4c3)cc12	nt	11	70*	-3	nt	nt
Cc1cccc(C(=O)N(Cc2cccs2)C2CCS(=O)(=O)C2)c1 (centres undefined)	4	-1	36*	0	-3	10
CC(C)OCCCn1c(=S)[nH]c2ccc(N3CCOCC3)cc2c1=O	5	1	11	2	-7	2
O=C(CSc1nnc(CN2CCOCC2)n1-c1ccc(Cl)cc1)N1CCc2ccccc21	-7	-2	42*	-1	-6	-1
CN1/C(=C/c2cc[n+](C)c3ccccc23)C=Cc2ccccc21	nt	64*	28	2	nt	nt
CCCC(C(=O)NCC1CCCO1)N(C(=O)CNS(=O)(=O)c1ccccc1)c1ccc(F)cc1 (centres undefined)	-4	2	-28	-4	2	-9
Cc1ccc(C2CC(C(F)(F)F)n3nc(C(=O)NCc4c(C)nn(C)c4C)c(Cl)c3N2)cc1 (centres undefined)	3	3	46*	2	5	9
c1ccc(-c2csc(N3CCN(c4ccccn4)CC3)n2)cc1	1	9	47*	-14	-6	5
COc1ccc(C(=O)NN/C(=N/S(=O)(=O)c2ccc(C)cc2)c2ccccc2)cc1	-1	0	37*	-8	-1	9
COc1ccccc1CC(=O)NCCN1C(=O)C2C3C=CC(C3)C2C1=O (centres undefined)	3	nt	nt	nt	-1	nt
COc1ccc2c(c1)N=CN1CCc3c([nH]c4ccccc34)C3=NCC[C@@]321	2	nt	nt	nt	6	nt
Cc1ccc(-c2csc(NC(=S)NC(=O)/C=C/c3ccco3)n2)cc1	2	6	-12	-1	9	-2
COc1cc2c(cc1OC)C(C1C(=O)CCCC1=O)N(C(=O)CCl)CC2 (centres undefined)	-2	7	4	1	-8	-1
O=C(Nc1ccccc1)Nc1c(-c2ccc(F)cc2)nc2ncccn12	-2	nt	nt	nt	0	nt
CC(CCN1CCC(C(O)(c2ccccc2)c2ccccc2)CC1)Oc1cccc(F)c1 (centres undefined)	-2	nt	nt	nt	7	nt
O=C(CSc1nc2ccccc2n1Cc1ccccc1)NN=C/C=C/c1ccccc1	-4	nt	nt	nt	-3	nt
CCN1CCN(c2nc3sc4c(c3c3ncnn23)CC(C)CC4)CC1 (centres undefined)	2	-4	65*	-6	-8	-7
CCN(CC)C(=O)Oc1ccc2c(c1)O/C(=C\c1ccco1)C2=O	-1	-5	5	-11	8	59*
O=C(Nc1cc(-c2ccccc2)[nH]n1)c1ccccc1	-6	-1	37*	3	-8	-14
O=C(/C=C/c1ccccc1)NC(=S)NNC(=O)c1cnccn1	-1	15	18	0	3	-18
COc1ccc(N/N=C(\C#N)C(N)=O)cc1	2	1	-14	0	-5	-28
Cc1nc2ccc(NC(=O)c3cc(Cl)ccc3F)cc2c(=O)[nH]1	7	nt	nt	nt	-4	nt
COC(=O)[C@]12C[C@H](CC(=O)NCCc3ccccc3OC)C(=O)N(Cc3cccc4ccccc34)C1=C[C@H](C(C)C)O[C@@H]2C1CC1	-2	nt	nt	nt	4	nt
S=C(NCc1ccccc1)C(=S)NCc1ccccc1	0	-2	38*	0	4	nt
CCCCC1OC2(C)OC(=N)C1(C#N)C(C#N)(C#N)C2c1ccccc1 (centres undefined)	4	-7	44*	-2	14	nt
SMILES	DDE Tn7 FP inh	MT1-MMP act inh	SKN-1 block	DAGLB inh	DDE Tn6 FP inh	PolyA inh
CC12CCC(C(=O)NCc3ccccc3)(OC1=O)C2(C)C (centres undefined)	5	-3	-34	1	-5	9
O=C(Nc1ccc2c(c1)CN(Cc1ccco1)CC2)C1CCCO1 (centres undefined)	0	-6	37*	0	-7	35
O=C(NCC(c1ccccc1)c1ccccc1)[C@H](Cc1c[nH]c2ccccc12)NC1(C(=O)NC2CCCCC2)CCC1	-8	nt	nt	nt	1	nt
O=C(CSc1nnc(CNc2ccc(F)cc2)n1Cc1ccco1)N1CCOCC1	8	-3	0	2	11	-7
CCC1(C)Cc2ccccc2-c2nc(NCCO)n(-c3ccc(C)cc3)c(=O)c21 (centres undefined)	3	-9	38*	-1	-8	-5
Nn1c(SCC(=O)Nc2ccc(Br)cn2)nnc1-c1n[nH]c2c1CCC2	0	nt	nt	nt	1	nt
c1ccc(-c2noc(-c3cccc4ccccc34)n2)cc1	-6	-3	37*	-12	-2	-10
CCCN1CCCc2ccccc21	-1	3	11	1	-4	9
CCc1ccc(C(=O)Nc2ccc3nc(C)ccc3c2)cc1	-1	5	44*	0	-8	-7
COc1cc(C(=O)NCC(=O)N/N=C/c2cccc(OC(=O)c3ccco3)c2)cc(OC)c1OC	0	1	0	4	3	-1
COC(=O)C1=C(C)NC(=O)/C1=C\N(C)C	4	-6	39*	-6	-3	22
CC(=O)N1CCCN(S(=O)(=O)c2ccc3c(c2)oc(=O)n3C)CC1	-3	nt	nt	nt	1	nt
Fc1ccc(-c2cnc(-c3cccs3)o2)cc1	-10	-5	92*	-7	-1	-18
Cc1ccccc1-c1nc(-c2ccc(Br)o2)no1	-10	-2	46*	-7	-2	-7
N#C/C(=C\c1ccc(F)cc1)c1nc(-c2ccco2)cs1	2	3	60*	-18	-4	-19
Fc1cccc(CSc2ccc(-c3ccco3)nn2)c1	-9	0	49*	-15	-3	-22
O=C(CSc1nnnn1C1CCCCC1)Nc1cccc(NC(=O)c2ccco2)c1	-1	3	37*	-4	5	9
O=[N+]([O-])c1cccc(/C=C/c2ccccn2)c1	7	0	36*	-5	0	-18
CCC[C@@H](/C=C/C(=O)OC(C)(C)C)Sc1ccc(OC)cc1	0	nt	nt	nt	-6	nt
O=[N+]([O-])c1ccc(S(=O)(=O)Nc2nc(-c3ccccc3)cs2)cc1	-4	10	14	14	-4	-28
N#C/C(=C\c1ccc(OCc2ccccc2)cc1)C(=O)Nc1nc2c(s1)CCN(Cc1ccccc1)C2	0	-17	-10	0	3	-23
NS(=O)(=O)c1ccc(NC(=O)c2ccc(-c3ccccc3)cc2)cc1	-7	4	1	nt	2	nt
CN(C)c1ccc(/C=C(/C#N)C(=O)Nc2nc3c(s2)CCN(Cc2ccccc2)C3)cc1	-12	-93	48*	-27	-8	nt
COc1cc(/C=N/N(CCO)C2=NS(=O)(=O)c3ccccc32)cc(OC)c1OC	-3	-2	35*	0	7	7
COc1cc([C@@H]2C[C@H]3CN(c4ccccc4)C(=O)[C@]34CCCN24)cc(OC)c1OC	0	-6	12	1	1	-11
Cn1c(SCC2CCCCC2)nnc1-c1ccco1	-2	nt	nt	nt	5	nt

Screening data deposited in PubChem by several laboratories.
